The values below come from PubChem BioAssay AID720543 (The Scripps Research Institute Molecular Screening Center, 2013).

In all, about 370,000 compounds went through this assay and about 2,000 (0.54%) were called active. The list comes from a sample in which actives are over-represented; it also holds similar structures and randomly drawn compounds. Unmarked numbers belong to inactive results.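 The calls were made as follows: active = inhibition exceeding the mean over every tested compound plus 3 SD (cut at about 30% in these data); inactive = the rest.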

Chain of (Lyso)-N-acylphosphatidylethanolamine lipase (Mus musculus) (Q8VD66 whole entry, looked up): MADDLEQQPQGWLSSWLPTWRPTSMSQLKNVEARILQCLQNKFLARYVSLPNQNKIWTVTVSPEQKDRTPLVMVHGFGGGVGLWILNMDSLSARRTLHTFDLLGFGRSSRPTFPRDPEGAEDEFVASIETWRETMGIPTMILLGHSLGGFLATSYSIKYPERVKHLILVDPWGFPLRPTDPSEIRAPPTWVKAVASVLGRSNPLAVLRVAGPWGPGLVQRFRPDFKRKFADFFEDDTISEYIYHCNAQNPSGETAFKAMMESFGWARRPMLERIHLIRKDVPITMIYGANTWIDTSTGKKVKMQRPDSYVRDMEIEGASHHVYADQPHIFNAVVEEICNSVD

This experiment has as its target (Lyso)-N-acylphosphatidylethanolamine lipase (Mus musculus) (UniProt Q8VD66). The experiment in a line: mouse ABHD4 hydrolase activity blockers – biochemical, fluorescence polarization, primary screen (AID 720543). To be noted: purified mABHD4, FP-Rh probe fluorescence polarization; at 8.92 µM; stronger effect = higher value. Summed up:
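Assay system: mouse ABHD4 enzyme, wild type / Also added: fluorescent activity-based probe FP-Rh / Doses: single nominal dose of 8.92 µM, 0.89% DMSO final / Timing: 45 min compound pre-incubation plus 60 min probe step, 25 °C / Signal: FP readout, ex 525 nm / em 598 nm / Control set: S159A mutant/DMSO as 100%, compound-well median as 0%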
What is called inhibition is the drop in the measured response relative to a control, in per cent. As to `O=S(=O)(/N=C(/Nc1ccccc1)c1ccccc1)c1cccs1`, the inhibition is 1.09%.
`COc1ccc(C(=O)NC(=S)N2CCCCC2c2cccnc2)cc1OC` (configuration not stated): the inhibition was -3.67%.
Consider `O=C(OCc1ccccc1F)c1ccc2c(c1)OCCO2`, for which the inhibition is 1.07%.
In the case of `COC(=O)[C@@]12CCCCC=C1N(CCc1ccc(Cl)cc1)C(=O)[C@H]2CC(=O)NCc1ccc(OC)c(OC)c1`, the inhibition was -1.49%.
Next, `Oc1ccc(N=Cc2c(O)ccc3ccccc23)cc1`: 51.1% (active).
Turning to `CCCCOCC1CN(CCCC)S(=O)(=O)c2c(Oc3ccc(F)cc3)cccc2O1` (configuration not stated), the inhibition was 4.37%.
With `CCC(C)[C@@H](C(=O)OC)N(CCc1cn(Cc2ccccc2)nn1)S(=O)(=O)c1ccccc1Br` (some centres not stated), the inhibition is -6.72%.
As to `CC(C)(C)OC(=O)NCCc1ccccc1/C=C/S(=O)(=O)NCc1ccc(F)cc1`, the inhibition was 14.8%.
Regarding `CCCC(=O)N1CCC1(C)C(=O)NS(=O)(=O)c1ccc(Cl)cc1` (configuration not stated), the inhibition is -1.74%.
As to `CC(C)C(C#CC1CC1)N(Cc1ccc2c(c1)OCO2)C(N)=NC(=O)/C=C/c1cccc(C(F)(F)F)c1` (configuration not stated), the inhibition is 4.25%.
`O=C(O)c1ccccc1/C=N/Nc1ccc(S(=O)(=O)Nc2ccc(Cl)cc2)cc1[N+](=O)[O-]`: the inhibition is 43.8% (active).
For the compound `CN1C(=O)c2cccc3c(N)ccc(c23)C1=O`, the inhibition was 32.9% (active).
Next, `O=C1C=CC(=O)N1c1ccc(N2CCCCC2)cc1`: 40.5% (active).
Consider `CCC[C@H]1C(=O)CC[C@@]23CCCN2C(=O)CCC[C@@H]13`, for which the inhibition is -0.16%.
For the compound `CCOC(=O)C1Nc2ccc(C(F)(F)F)cc2C2C=CCC12` (configuration not stated), the inhibition is 41.8% (active).
In the case of `Cc1oc2cc([N+](=O)[O-])c(O)c([N+](=O)[O-])c2c1C(=O)c1ccc(Br)cc1`, the inhibition is 8.71%.
On to `COCCNC(=S)Nc1cc(S(=O)(=O)N2CCOCC2)ccc1N1CCCCC1`, for which the inhibition was 1.6%.
Next, `Cc1ccc2c(C(=O)CN3CCCC3)c(C)[nH]c2c1`: 0.49%; `CCOc1ccc(Oc2c(Cl)cnn(-c3ccc(C)cc3)c2=O)cc1`: 5.6%; `O=C(N/N=C/c1cccc([N+](=O)[O-])c1)C1CC(=O)N(c2ccc(Br)cc2)C1` (configuration not stated): -2.95%.
Turning to `Clc1ccccc1CSc1nnc(-c2ccco2)c(-c2ccco2)n1`, the inhibition was 38.9% (active).
Take `COCc1cccc(-c2csc(C(O)c3ccc(F)cc3)n2)c1` (configuration not stated): the inhibition is -6.65%.
With `CC(C)C[C@H](NC(=O)CC1CCCC1)C(=O)N1CCC[C@H]1C(=O)NCc1ccccc1`, the inhibition is 0.46%.
Next, `CCOCCCNC(=O)C(NC(=O)c1ccccc1O)c1ccccc1` (configuration not stated): -0.7%; `NC(N)=N/N=C/c1ccc(OCc2ccc(Cl)cc2Cl)cc1`: 31.7% (active).
In the case of `Cc1ccc(F)cc1NC(=O)c1cccc(N(C)C)c1`, the inhibition is -2.26%.
For `Cc1ccc(S(=O)(=O)/N=C2\C=C(NS(=O)(=O)c3ccc(C)cc3)C(=O)c3ccccc32)cc1`, the inhibition was 40.1% (active).
Next, `COC(=O)[C@H](C(C)C)N1CCc2nnn(Cc3ccc(C)cc3)c2-c2ccccc2S1(=O)=O`: 8.58%; `CCn1c(SCC(=O)Nc2cccc(F)c2)nnc1-c1cc2cc(Br)ccc2o1`: -4.13%.
Take `Cc1cc(=O)n2[nH]c(-c3sccc3-n3c(C)ccc3C)cc2n1`: the inhibition is 16.4%.
In the case of `Cc1ccc(C)c(NC(=O)NNC(=O)c2ccc3ccccc3c2O)c1`, the inhibition was 8.45%.
As to `COc1ccc(/C=C/c2nnc(NC(=O)C(C)C)s2)cc1`, the inhibition was -1.43%.
For `CC(=O)Nc1ccc(OC[C@@H](O)CN2CCC(C(O)(c3ccccc3)c3ccccc3)CC2)cc1`, the inhibition is -3.77%.
On to `COc1cc(NC(=S)NNC(=O)CC(C)C)c(OC)cc1Cl`, for which the inhibition was 1.23%.
As for `c1csc(-c2nnc(COc3ccc4c(c3)OCO4)o2)c1`, the inhibition was 2.17%.
Under `O=C(C1CCCO1)N1CCN(S(=O)(=O)c2ccc(Br)cc2)CC1` (configuration not stated) stands 1.47%.
For `Cc1cccc(NC(=O)C[C@H]2CC[C@H]3[C@@H](COc4ccc(NC(=O)Nc5ccccc5)cc4C(=O)N3C)O2)c1`, the inhibition was 7.9%.
In the case of `COc1ccc(C(C#N)Nc2ccc(C)cc2)cc1` (configuration not stated), the inhibition is 0.68%.
Next, `O=C(NCC1COc2ccccc2O1)c1ccc(NC(=O)c2cc(F)ccc2F)cc1` (configuration not stated): 5.07%; `Cc1ccc(S(=O)(=O)N[C@H](CO)C(C)C)cc1`: -3.46%.
Next, `C=CCNC(=S)N1CCN(CCN=Cc2c(C)[nH]n(-c3ccc([N+](=O)[O-])cc3)c2=O)CC1`: -6.41%; `CC1(C)CC(=O)C(C2c3ccccc3S(=O)(=O)c3ccccc32)C(=O)C1`: 0.77%.
Take `COc1cc(/C(=C/c2ccccc2)c2ccccc2)c2c(c1)oc1ccccc12`: the inhibition is -1.7%.
With `O=C(NCc1ccccc1)[C@@H]1CCCN1C(=O)[C@@H](NS(=O)(=O)c1ccc(F)cc1F)C1CCCCC1`, the inhibition is -7.63%.
Turning to `O=S(=O)([N-]c1nc2ccccc2nc1-[n+]1ccc(Cc2ccccc2)cc1)c1ccc(Br)s1`, the inhibition is 7.29%.
In the case of `C=C1C(C(C)C)N(C)C2=NC(c3ccccc3)CC(=O)N12` (configuration not stated), the inhibition was -4.4%.
Take `Cc1cc(/C=N/Nc2ccc([N+](=O)[O-])cn2)c(C)n1-c1cccc(C(=O)O)c1`: the inhibition is 45.6% (active).
As for `CCCCCCSc1ccc(-c2nc3ccc(Cl)cn3c2NCc2ccccc2)cc1`, the inhibition was 30.7% (active).
On to `Cc1nn(C)cc1N1C(=O)c2cccc3c(N)ccc(c23)C1=O`, for which the inhibition was 35.3% (active).
For `COC(=O)c1cccc(Cn2ccc3ccc(-c4ccc5ccn(C(=O)c6ccccc6C)c5c4)cc32)c1`, the inhibition is 1.96%.
Turning to `C[C@H]1[C@H](NC(=O)c2cccc(N(C)C)c2)CC[C@@]23CCCN2C(=O)CCC[C@@H]13`, the inhibition was 4.02%.
`COc1cccc(CSc2nnc(-c3cccnc3)n2Cc2ccccc2)c1`: the inhibition was 0.82%.
`COc1ccc(C)cc1NC(=S)Nc1ccccc1SC`: the inhibition was -1.16%.
In the case of `Cc1nc(CNc2ncnc3ccc(-c4ccc5c(c4)OCO5)cc23)cs1`, the inhibition was -1.75%.
With `O=C(NCCCc1ccccc1)[C@H](Cc1ccccc1)NC1(C(=O)NCCc2c[nH]c3ccccc23)CCC1`, the inhibition was -14.2%.
On to `CCOC(=O)[C@@]12CCC3=C1N(CCC3)C(=O)[C@H](CC(=O)N1CCN(C(=O)c3ccco3)CC1)C2`, for which the inhibition was 2.38%.
Turning to `Cc1ccc(S(=O)(=O)/N=S(\C)C(C)C)cc1` (configuration not stated), the inhibition is -2.12%.
For the compound `Nc1[nH]c(C(=O)c2ccc(Br)cc2)c(-c2ccc3c(c2)OCO3)c1C(=O)NCCc1c[nH]c2ccccc12`, the inhibition was 48.9% (active).
On to `CCCCN1C(=O)/C(=C2/C=CC=CN2C)SC1=S`, for which the inhibition is 4.21%.
With `CCOc1cc(/C=C2/N=C(c3ccc(C(C)(C)C)cc3)OC2=O)cc(Cl)c1OS(C)(=O)=O`, the inhibition is 37.3% (active).
Regarding `OC(c1ccccc1)(c1ccccc1)C1CCN(CCCOc2ccc(-c3ccsc3)cc2)CC1`, the inhibition is 13.8%.
On to `CC(C)(C)c1ccc(S(=O)(=O)NCC2CCN(C(=O)C(=O)c3cc4ccccc4o3)CC2)cc1`, for which the inhibition was -26.4%.
On to `O=C(/C=C/c1ccc([N+](=O)[O-])cc1)NCCSCc1ccco1`, for which the inhibition is -1.92%.
Under `CN(C)[C@@H]1C(=O)C(C(N)=O)=C(O)[C@@]2(O)C(=O)C3=C(O)c4c(O)ccc(Cl)c4[C@@H](O)[C@H]3C[C@@H]12` stands 55.1% (active); under `CN(C)c1ccc(C(CC(=O)O)C(=O)O)cc1` (configuration not stated), 24.1%.
Take `CCOC(=O)C1CCN(C(=O)C2(NC(=O)Nc3cccc(F)c3)CCCCC2)CC1`: the inhibition was -0.97%.
With `Clc1ccc(-n2c(SC/C=C/c3ccccc3)nnc2-c2ccco2)cc1`, the inhibition was -10.5%.
For `CC(C)CNS(=O)(=O)CC1NCCc2ccccc21` (configuration not stated), the inhibition was 3.38%.
Take `Nc1ncnc2c1ncn2[C@@H]1O[C@H](CNS(=O)(=O)c2ccc(-c3ccno3)s2)[C@@H](O)[C@H]1O`: the inhibition was -3.46%.
In the case of `CC(NC(=O)CCCC1CCCCC1)c1ccc(S(N)(=O)=O)cc1` (configuration not stated), the inhibition is -16%.
Take `CCN(CC)CCCC(C)n1c2nc(=O)[nH]c(=O)c-2nc2cc(Cl)ccc21` (configuration not stated): the inhibition was 29.5% (active).
Under `COC(=O)C[C@@H]1CC[C@H]2[C@@H](COc3ccc(NS(=O)(=O)CC(F)(F)F)cc3C(=O)N2C)O1` stands 10.4%; under `Fc1cccc(Cc2noc(CN3CCN(c4cnccn4)CC3)n2)c1`, -0.5%; under `COCCNC(=O)Nc1ccc2nc(-c3ccco3)c(-c3ccco3)nc2c1`, 50.8% (active).
As for `CCOC(=O)[C@]12CCCC3=C1N(CCC3)C(=O)[C@@H](CC(=O)NCC13CC4CC(CC(C4)C1)C3)C2`, the inhibition was 3.95%.
Regarding `C/C(=N\NC(=O)CNC(=O)C(c1ccccc1)c1ccccc1)c1ccc(C)cc1`, the inhibition is 0.45%.
On to `Cc1ccc(NS(=O)(=O)c2ccc3c(c2)n(C)c(=O)c(=O)n3C)c(C)c1`, for which the inhibition is -1.8%.
In the case of `COc1ccccc1-c1sc2ccccc2c1-c1ccc(Br)nc1`, the inhibition was -9.92%.
As to `CC1CN(C2CCCCC2)c2nc3c(c(=O)n(C)c(=O)n3C)n2C1` (configuration not stated), the inhibition was -5.35%.
Under `COC(=O)c1oc2ccc(Br)cc2c1NC(C)=O` stands 40.3% (active); under `COC(=O)C[C@@H]1CC[C@@H]2[C@@H](COc3ccc(NC(=O)Nc4ccc(F)c(F)c4)cc3C(=O)N2C)O1`, 4.06%; under `O=C(CSc1nc2ccccc2n1Cc1ccccc1Cl)N/N=C\c1c[nH]c2ccccc12`, -14.1%.
